Data as given in ChEMBL document CHEMBL4177662, “Phosphamide-containing diphenylpyrimidine analogues (PA-DPPYs) as potent focal adhesion kinase (FAK) inhibitors with enhanced activity against pancreatic cancer cell lines” (Bioorg Med Chem, 2017).

How the values were obtained:
[1] = Antiproliferative activity against human HPDE6c7 cells after 72 hrs by MTT assay; type: cell-based; settings: HPDE6c7, 72 h
Outline: (§1)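 Cells grown in DMEM with 10% FBS and 1% penicillin-streptomycin at 37 °C, 5% CO2. Seeded at 4,000 to 5,000 cells/well, cultured one day, then exposed to compounds for 72 h at 1.25 to 40 μmol/L, five replicates per concentration. MTT absorbance read at 570 nm. IC50 from five-point dose-response curves; mean of at least three separate experiments.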

PANC-1 = experiment: Antiproliferative activity against human PANC1 cells after 72 hrs by MTT assay; type: functional, cell-based; settings: PANC-1, 72 h; outline: as §1
ASPC1 = experiment: Antiproliferative activity against human Aspc-1 cells after 72 hrs by MTT assay; type: functional, cell-based; settings: ASPC1, 72 h; outline: as §1
Focal adhesion kinase 1 = Focal adhesion kinase 1 (Homo sapiens, UniProt Q05397); experiment: Inhibition of recombinant human N-terminal His-tagged FAK cytoplasmic domain (393 to 698 residues) expressed in baculovirus infected sf9 cells assessed as reduction in autophosphorylation after 60 mins by ADP-Glo kinase assay
Outline: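 ADP-Glo luminescence assay. The kinase reaction ran in 1× kinase buffer with compound at 1 to 200 nM, for 60 min at room temperature. ADP-Glo reagent was then added to stop the reaction and deplete leftover ATP (40 min, room temperature). Detection reagent converted ADP to ATP for luciferase read-out (30 min). IC50 from curve fitting, mean ± SE of three independent experiments.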

BXPC-3 = experiment: Antiproliferative activity against human BxPC3 cells after 72 hrs by MTT assay; type: functional, cell-based; settings: BXPC-3, 72 h; outline: as §1

Chain of Focal adhesion kinase 1 (Q05397 whole entry, the tested form may be a part): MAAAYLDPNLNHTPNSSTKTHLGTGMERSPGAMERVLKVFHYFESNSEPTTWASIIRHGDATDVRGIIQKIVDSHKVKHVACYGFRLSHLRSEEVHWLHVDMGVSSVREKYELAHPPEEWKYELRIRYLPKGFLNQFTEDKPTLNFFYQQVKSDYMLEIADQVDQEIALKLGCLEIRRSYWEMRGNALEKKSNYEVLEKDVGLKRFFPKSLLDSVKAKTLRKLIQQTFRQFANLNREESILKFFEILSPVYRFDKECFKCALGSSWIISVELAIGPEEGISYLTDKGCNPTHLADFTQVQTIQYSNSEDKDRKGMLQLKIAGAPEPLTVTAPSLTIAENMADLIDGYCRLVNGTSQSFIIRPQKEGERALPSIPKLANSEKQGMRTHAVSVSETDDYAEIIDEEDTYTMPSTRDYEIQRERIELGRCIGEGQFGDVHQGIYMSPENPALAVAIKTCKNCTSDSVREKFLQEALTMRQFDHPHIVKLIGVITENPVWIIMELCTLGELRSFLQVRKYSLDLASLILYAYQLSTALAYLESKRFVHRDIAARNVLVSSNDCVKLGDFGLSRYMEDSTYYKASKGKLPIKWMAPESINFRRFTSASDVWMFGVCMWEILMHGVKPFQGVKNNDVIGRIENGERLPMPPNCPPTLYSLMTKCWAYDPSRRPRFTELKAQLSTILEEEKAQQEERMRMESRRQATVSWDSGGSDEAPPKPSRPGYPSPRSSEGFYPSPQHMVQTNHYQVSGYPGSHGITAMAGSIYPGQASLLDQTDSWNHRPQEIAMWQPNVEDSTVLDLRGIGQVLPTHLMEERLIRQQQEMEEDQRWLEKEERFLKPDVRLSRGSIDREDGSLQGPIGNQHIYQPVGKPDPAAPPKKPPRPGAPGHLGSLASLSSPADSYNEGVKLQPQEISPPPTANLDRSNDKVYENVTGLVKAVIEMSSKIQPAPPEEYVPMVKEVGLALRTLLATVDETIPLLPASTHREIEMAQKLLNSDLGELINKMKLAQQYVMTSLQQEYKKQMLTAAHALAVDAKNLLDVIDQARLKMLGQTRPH

Row | Compound | IC50 (PANC-1) | IC50 (ASPC1) | IC50 (Focal adhesion kinase 1) | IC50 (BXPC-3) | IC50 [1]
1 | CNC(=O)c1ccccc1Nc1nc(Nc2ccc(N3CCOCC3)cc2OC)ncc1Cl | > 20 µM | – | – | – | 11.4 µM
2 | CCOP(=O)(Cc1ccc(Nc2ncc([N+](=O)[O-])c(Nc3ccccc3C(=O)NC)n2)cc1)OCC | 19.2 µM | 15.2 µM | 0.00501 µM | 0.82 µM | 4.6 µM
3 | CCOP(=O)(Cc1ccc(Nc2ncc(Cl)c(Nc3ccccc3C(=O)NC)n2)cc1)OCC | 14.8 µM | 3.31 µM | 0.00425 µM | 0.02 µM | 5.44 µM
4 | CCOP(=O)(CCCOc1ccc(Nc2ncc([N+](=O)[O-])c(Nc3ccccc3C(=O)NC)n2)cc1)OCC | 25.4 µM | 18.3 µM | 0.00618 µM | 2.04 µM | 1.96 µM

More lines, main results first:

Row | IC50 (PANC-1) | IC50 (ASPC1) | IC50 (Focal adhesion kinase 1) | IC50 (BXPC-3) | Compound | IC50 [1]
5 | 10.9 µM | 4.93 µM | 0.0107 µM | 1.04 µM | CCOP(=O)(CCCOc1ccc(Nc2ncc(Cl)c(Nc3ccccc3C(=O)NC)n2)cc1)OCC | 4.43 µM
6 | > 40 µM | 6.42 µM | 0.00569 µM | 1.02 µM | CCOP(=O)(Cc1ccc(Nc2ncc([N+](=O)[O-])c(Nc3ccccc3C(=O)NC)n2)cc1)N1CCOCC1 (configuration not stated) | 8.11 µM
